The results in this text go back to ChEMBL document CHEMBL4350961, “Discovery of Pyrrolo[3,2- d]pyrimidin-4-one Derivatives as a New Class of Potent and Cell-Active Inhibitors of P300/CBP-Associated Factor Bromodomain” (J Med Chem, 2019).

Activity calls are given as the source filed them. The rule behind the calls is not given here.

For experiment [1], the target named is Histone acetyltransferase p300 (Homo sapiens) (UniProt Q09472). The experiment is described as follows: Binding affinity to human N-terminal His-tagged EP300 assessed as change in melting temperature at 10 uM by SYPRO orange dye-based fluorescence assay. Put shortly:
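Thermal shift with His-tagged human bromodomain at 2 μM final in 10 mM HEPES pH 7.5, 500 mM NaCl. Compound at 10 μM final with 0.1% DMSO; SYPRO Orange at 1:1000. Equilibrated 3 min at 25 °C, then heated from 25 to 95 °C at 1 °C/min. Melting temperature shift taken from fluorescence; at least duplicate.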

For experiment [2], the target named is Bromodomain testis-specific protein (Homo sapiens) (UniProt Q58F21). The experiment is described as follows: Binding affinity to human partial length BRDT bromodomain 1 (N21 to E137 residues) expressed in bacterial expression system at 1 uM by BROMOscan assay. A digest of the protocol:
(§1)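 BROMOscan bromodomain cross-screen run by an outside service, compound at 1 µM against 32 recombinant bromodomains. Binding given as percent of control.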

For experiment [3], the target named is Protein polybromo-1 (Homo sapiens) (UniProt Q86U86). The experiment is described as follows: Binding affinity to human partial length PBRM1 bromodomain 5 (S645 to D766 residues) expressed in bacterial expression system at 1 uM by BROMOscan assay. A digest of the protocol:
as §1

Experiment [4] concerns the target Histone acetyltransferase KAT2B (Homo sapiens, UniProt Q92831). The experiment is described as follows: Binding affinity to human partial length PCAF (G715 to D831 residues) expressed in bacterial expression system at 1 uM by BROMOscan assay. Put shortly: as §1
For experiment [5], the species on record is Homo sapiens. The experiment is described as follows: Inhibition of recombinant human ARAF Y301D/ Y302D mutant (273 to end residues) at 10 uM using myelin basic protein as substrate measured after 40 mins in presence of [gamma33P]ATP by scintillation counting method.
Experiment [6] addresses Serine/threonine-protein kinase B-raf (Homo sapiens) (UniProt P15056). The experiment is described as follows: Inhibition of recombinant human BRAF (416 to end residues) at 10 uM using myelin basic protein as substrate measured after 40 mins in presence of [gamma33P]ATP by scintillation counting method.
Experiment [7] relates to CDK18/Cyclin Y (Homo sapiens), Q07002+Q8ND76 [T166M]. The experiment is described as follows: Inhibition of recombinant full length human cyclinY/CDK18 T166M mutant at 10 uM using YRRAAVPPSPSLS as substrate measured after 40 mins in presence of [gamma33P]ATP by scintillation counting method. It is filed as protein-complex assay.
In experiment [8] the test system is Serine/threonine-protein kinase Chk2 (Homo sapiens), O96017 [R145W]. The experiment is described as follows: Inhibition of recombinant human CHK2 R145W mutant (5 to end residues) at 10 uM using KKKVSRSGLYRSPSMPENLNRPR as substrate measured after 40 mins in presence of [gamma33P]ATP by scintillation counting method.
Experiment [9] addresses Citron Rho-interacting kinase (Homo sapiens) (UniProt O14578). The experiment is described as follows: Inhibition of recombinant human CRIK at 10 uM using KKLRRTLSVA as substrate measured after 120 mins in presence of [gamma33P]ATP by scintillation counting method.
Experiment [10] concerns Epidermal growth factor receptor (Homo sapiens), P00533 [L858R,T790M]. The experiment is described as follows: Inhibition of recombinant human EGFR T790M/L858R mutant (696 to end residues) at 10 uM using GGMEDIYFEFMGGKKK as substrate measured after 40 mins in presence of [gamma33P]ATP by scintillation counting method.
Experiment [11] deals with Receptor tyrosine-protein kinase erbB-2 (Homo sapiens), P04626 [G778D]. The experiment is described as follows: Inhibition of recombinant human ErbB2 G778D mutant (676 to end residues) at 10 uM using poly (Glu, Tyr) 4:1 as substrate measured after 40 mins in presence of [gamma33P]ATP by scintillation counting method.
Experiment [12] has as its target G protein-coupled receptor kinase 3 (Homo sapiens) (UniProt P35626). The experiment is described as follows: Inhibition of recombinant full-length human GRK3 at 10 uM using casein as substrate measured after 40 mins in presence of [gamma33P]ATP by scintillation counting method.
Experiment [13] deals with Insulin-like growth factor 1 receptor (Homo sapiens) (UniProt P08069). The experiment is described as follows: Inhibition of recombinant human IGF1R (959 to end residues) at 10 uM using KKKSPGEYVNIEFG as substrate measured after 40 mins in presence of [gamma33P]ATP by scintillation counting method.
For experiment [14], the species on record is Homo sapiens. The experiment is described as follows: Inhibition of recombinant full-length human JNK2alpha2 S51N mutant at 10 uM using ATF2 as substrate measured after 40 mins in presence of [gamma33P]ATP by scintillation counting method.
In experiment [15] the target is Tyrosine-protein kinase Lyn (Homo sapiens) (UniProt P07948). The experiment is described as follows: Inhibition of recombinant full-length human Lyn at 10 uM using poly(Glu, Tyr) 4:1 as substrate measured after 40 mins in presence of [gamma33P]ATP by scintillation counting method.
The target in experiment [16] is Mitogen-activated protein kinase 1 (Homo sapiens) (UniProt P28482). The experiment is described as follows: Inhibition of recombinant full-length human MAPK1 at 10 uM using myelin basic protein as substrate measured after 40 mins in presence of [gamma33P]ATP by scintillation counting method.
For experiment [17], the target named is Mitogen-activated protein kinase kinase kinase kinase 3 (Homo sapiens) (UniProt Q8IVH8). The experiment is described as follows: Inhibition of recombinant human MAP4K3 (1 to 291 residues) at 10 uM using RLGRDKYKTLRQIRQ as substrate measured after 40 mins in presence of [gamma33P]ATP by scintillation counting method.
Sequence of Mitogen-activated protein kinase kinase kinase kinase 3 (Homo sapiens) (Q8IVH8 whole entry, the tested form may be a part): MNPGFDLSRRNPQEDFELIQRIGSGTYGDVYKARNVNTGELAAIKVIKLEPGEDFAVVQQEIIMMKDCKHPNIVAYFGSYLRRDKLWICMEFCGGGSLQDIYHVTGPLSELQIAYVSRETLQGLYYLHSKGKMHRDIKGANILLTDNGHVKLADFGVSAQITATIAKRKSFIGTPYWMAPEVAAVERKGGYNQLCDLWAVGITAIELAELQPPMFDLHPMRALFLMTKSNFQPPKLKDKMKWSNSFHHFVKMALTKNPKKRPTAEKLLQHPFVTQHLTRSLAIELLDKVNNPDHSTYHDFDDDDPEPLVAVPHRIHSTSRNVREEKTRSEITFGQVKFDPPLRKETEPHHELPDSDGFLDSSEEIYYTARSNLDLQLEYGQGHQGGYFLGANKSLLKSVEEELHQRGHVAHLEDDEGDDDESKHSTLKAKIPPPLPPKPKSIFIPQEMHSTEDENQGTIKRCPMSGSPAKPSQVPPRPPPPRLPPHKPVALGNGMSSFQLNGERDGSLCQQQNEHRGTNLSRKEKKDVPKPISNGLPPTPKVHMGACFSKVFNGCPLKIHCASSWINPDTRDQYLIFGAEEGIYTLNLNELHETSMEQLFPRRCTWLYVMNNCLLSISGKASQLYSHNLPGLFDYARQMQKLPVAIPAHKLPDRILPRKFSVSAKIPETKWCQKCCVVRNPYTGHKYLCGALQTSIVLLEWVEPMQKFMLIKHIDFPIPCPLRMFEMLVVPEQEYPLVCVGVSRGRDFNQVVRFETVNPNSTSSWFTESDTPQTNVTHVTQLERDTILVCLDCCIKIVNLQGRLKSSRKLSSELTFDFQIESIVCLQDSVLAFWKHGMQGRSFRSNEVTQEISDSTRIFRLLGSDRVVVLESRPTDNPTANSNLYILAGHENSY
Experiment [18] concerns the target Mitogen-activated protein kinase kinase kinase kinase 5 (Homo sapiens) (UniProt Q9Y4K4). The experiment is described as follows: Inhibition of recombinant full-length human MAP4K5 at 10 uM using myelin basic protein as substrate measured after 40 mins in presence of [gamma33P]ATP by scintillation counting method.
The target in experiment [19] is Serine/threonine-protein kinase MRCK alpha (Homo sapiens) (UniProt Q5VT25). The experiment is described as follows: Inhibition of recombinant human MRCKalpha (1 to 473 residues) at 10 uM using KKRNRTLTV as substrate measured after 40 mins in presence of [gamma33P]ATP by scintillation counting method.
For experiment [20], the target named is Serine/threonine-protein kinase tousled-like 1 (Homo sapiens) (UniProt Q9UKI8). The experiment is described as follows: Inhibition of recombinant full-length human TLK1 at 10 uM using casein as substrate measured after 40 mins in presence of [gamma33P]ATP by scintillation counting method.
Sequence of Serine/threonine-protein kinase tousled-like 1 (Homo sapiens) (Q9UKI8 whole entry): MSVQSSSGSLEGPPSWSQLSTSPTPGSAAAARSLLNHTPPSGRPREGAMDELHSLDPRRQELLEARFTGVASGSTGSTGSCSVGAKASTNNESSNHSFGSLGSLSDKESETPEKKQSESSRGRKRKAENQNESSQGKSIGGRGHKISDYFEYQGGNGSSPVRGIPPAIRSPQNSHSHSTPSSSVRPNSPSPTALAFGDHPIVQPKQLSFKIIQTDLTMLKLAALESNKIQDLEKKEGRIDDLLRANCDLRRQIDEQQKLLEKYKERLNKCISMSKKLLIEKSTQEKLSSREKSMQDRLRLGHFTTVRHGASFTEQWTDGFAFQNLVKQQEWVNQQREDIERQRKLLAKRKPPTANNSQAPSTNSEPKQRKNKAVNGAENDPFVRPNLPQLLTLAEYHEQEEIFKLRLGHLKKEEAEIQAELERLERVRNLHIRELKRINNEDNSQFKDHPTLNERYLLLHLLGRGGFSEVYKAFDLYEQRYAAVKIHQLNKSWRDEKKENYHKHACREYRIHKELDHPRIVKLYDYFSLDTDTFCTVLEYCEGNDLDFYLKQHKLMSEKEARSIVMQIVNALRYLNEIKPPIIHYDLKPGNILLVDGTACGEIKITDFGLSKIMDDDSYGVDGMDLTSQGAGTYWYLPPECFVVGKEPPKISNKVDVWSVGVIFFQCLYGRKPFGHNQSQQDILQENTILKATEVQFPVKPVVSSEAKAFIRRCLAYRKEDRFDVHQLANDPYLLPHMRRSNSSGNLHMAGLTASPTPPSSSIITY
The target of experiment [21] is High affinity nerve growth factor receptor (Homo sapiens) (UniProt P04629). The experiment is described as follows: Inhibition of human TrkA (440 to end residues) using KKKSPGEYVNIEFG as substrate measured after 40 mins in presence of [gamma33P]ATP by scintillation counting method.
Experiment [22] concerns the target Serine/threonine-protein kinase VRK1 (Homo sapiens) (UniProt Q99986). The experiment is described as follows: Inhibition of human VRK1 at 10 uM by radiometric method.
For experiment [23], the target named is Serine/threonine-protein kinase WNK3 (Homo sapiens) (UniProt Q9BYP7). The experiment is described as follows: Inhibition of human WNK3 (1 to 434 residues) using myelin basic protein as substrate measured after 40 mins in presence of [gamma33P]ATP by scintillation counting method.
Sequence of Serine/threonine-protein kinase WNK3 (Homo sapiens) (Q9BYP7 whole entry, the tested form may be a part): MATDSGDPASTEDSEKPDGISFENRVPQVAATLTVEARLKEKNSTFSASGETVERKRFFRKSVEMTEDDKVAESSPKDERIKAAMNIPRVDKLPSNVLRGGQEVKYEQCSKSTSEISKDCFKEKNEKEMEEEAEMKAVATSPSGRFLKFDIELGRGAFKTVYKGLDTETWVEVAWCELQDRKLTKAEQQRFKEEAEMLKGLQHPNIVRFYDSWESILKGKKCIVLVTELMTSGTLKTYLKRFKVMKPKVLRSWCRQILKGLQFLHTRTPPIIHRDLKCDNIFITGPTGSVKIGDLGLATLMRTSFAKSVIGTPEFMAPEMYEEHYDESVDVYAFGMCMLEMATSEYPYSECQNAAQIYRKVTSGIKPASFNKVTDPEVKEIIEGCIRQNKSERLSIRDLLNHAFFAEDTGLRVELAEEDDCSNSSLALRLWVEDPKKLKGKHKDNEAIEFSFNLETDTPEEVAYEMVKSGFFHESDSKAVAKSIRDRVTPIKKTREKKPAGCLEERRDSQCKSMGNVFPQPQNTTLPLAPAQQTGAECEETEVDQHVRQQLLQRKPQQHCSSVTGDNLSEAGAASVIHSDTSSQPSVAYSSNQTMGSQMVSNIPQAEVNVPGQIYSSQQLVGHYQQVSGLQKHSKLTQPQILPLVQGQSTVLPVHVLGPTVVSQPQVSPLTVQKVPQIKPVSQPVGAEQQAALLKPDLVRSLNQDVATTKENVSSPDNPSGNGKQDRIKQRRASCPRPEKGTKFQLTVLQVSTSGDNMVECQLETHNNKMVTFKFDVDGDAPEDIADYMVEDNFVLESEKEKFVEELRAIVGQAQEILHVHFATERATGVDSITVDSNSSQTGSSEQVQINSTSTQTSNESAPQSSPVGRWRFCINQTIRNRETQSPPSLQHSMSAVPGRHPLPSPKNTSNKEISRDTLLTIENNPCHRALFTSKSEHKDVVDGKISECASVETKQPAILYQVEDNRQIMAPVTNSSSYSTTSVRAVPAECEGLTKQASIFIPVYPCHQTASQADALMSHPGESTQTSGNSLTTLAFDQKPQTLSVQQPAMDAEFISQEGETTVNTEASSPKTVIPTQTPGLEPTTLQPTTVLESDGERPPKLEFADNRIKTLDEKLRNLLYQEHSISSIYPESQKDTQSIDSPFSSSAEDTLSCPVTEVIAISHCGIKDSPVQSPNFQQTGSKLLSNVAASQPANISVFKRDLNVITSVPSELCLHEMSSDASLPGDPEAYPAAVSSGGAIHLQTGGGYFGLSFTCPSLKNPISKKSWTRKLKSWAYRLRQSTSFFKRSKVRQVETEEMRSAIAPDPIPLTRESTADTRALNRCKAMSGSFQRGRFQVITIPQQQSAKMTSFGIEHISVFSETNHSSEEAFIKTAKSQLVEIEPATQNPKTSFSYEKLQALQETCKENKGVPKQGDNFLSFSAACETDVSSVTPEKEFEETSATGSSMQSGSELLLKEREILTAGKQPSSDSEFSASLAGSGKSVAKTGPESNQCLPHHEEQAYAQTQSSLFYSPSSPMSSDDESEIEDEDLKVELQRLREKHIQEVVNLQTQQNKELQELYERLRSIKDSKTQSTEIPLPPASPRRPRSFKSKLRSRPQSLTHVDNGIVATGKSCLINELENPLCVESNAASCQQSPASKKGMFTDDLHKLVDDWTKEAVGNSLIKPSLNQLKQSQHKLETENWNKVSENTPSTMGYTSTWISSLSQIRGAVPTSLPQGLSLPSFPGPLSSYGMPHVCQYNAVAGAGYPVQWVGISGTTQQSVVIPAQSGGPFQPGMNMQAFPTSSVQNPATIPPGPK

Sequence of G protein-coupled receptor kinase 3 (Homo sapiens) (P35626 whole entry): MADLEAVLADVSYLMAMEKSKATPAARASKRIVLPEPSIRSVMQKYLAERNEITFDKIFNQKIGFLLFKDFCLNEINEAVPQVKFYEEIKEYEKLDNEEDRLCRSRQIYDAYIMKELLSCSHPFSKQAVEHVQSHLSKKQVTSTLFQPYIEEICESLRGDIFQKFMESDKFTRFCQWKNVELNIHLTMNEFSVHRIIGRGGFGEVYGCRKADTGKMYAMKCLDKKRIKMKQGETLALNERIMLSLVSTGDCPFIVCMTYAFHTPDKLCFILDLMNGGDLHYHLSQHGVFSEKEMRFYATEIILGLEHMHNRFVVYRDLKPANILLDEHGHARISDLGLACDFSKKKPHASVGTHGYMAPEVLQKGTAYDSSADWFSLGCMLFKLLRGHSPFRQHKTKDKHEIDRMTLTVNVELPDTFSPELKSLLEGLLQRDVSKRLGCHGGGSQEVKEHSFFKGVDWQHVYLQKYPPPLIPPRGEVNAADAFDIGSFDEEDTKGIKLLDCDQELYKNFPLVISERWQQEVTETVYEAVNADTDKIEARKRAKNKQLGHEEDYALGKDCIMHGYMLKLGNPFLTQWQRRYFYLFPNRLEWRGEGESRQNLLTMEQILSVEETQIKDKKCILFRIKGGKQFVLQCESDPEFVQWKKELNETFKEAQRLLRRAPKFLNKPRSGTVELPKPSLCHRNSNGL
Sequence of Histone acetyltransferase KAT2B (Q92831 whole entry, looked up, the tested form may be a part): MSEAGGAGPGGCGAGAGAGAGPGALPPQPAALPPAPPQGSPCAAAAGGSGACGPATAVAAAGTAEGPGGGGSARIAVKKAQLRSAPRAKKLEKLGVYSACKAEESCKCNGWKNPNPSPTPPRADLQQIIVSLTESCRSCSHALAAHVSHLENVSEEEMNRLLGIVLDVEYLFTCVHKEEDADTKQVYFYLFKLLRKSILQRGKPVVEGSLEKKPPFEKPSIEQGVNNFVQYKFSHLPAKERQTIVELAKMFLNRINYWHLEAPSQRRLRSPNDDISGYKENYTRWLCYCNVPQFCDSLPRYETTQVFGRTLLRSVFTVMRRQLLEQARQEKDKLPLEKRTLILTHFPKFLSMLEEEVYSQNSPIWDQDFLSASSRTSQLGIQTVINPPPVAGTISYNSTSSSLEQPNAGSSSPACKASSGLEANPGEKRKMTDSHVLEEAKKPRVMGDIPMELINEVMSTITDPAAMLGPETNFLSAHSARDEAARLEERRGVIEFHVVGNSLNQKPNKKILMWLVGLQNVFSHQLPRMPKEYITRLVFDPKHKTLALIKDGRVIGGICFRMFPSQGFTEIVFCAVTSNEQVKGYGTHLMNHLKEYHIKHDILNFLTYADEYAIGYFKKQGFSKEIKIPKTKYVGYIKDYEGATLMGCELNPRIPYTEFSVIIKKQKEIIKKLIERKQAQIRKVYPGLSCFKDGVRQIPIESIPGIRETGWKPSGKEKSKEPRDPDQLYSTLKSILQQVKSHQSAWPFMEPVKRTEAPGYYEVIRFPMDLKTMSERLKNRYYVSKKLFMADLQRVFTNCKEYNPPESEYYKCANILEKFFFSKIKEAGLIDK

Consider `CN1C[C@H](Nc2nc3cc[nH]c3c(=O)n2C)C[C@H](c2ccc3c(c2)OCCO3)C1`, for which the ΔTm in [1] is 0.1 °C. In addition, the result in [2] and in experiment [3] was inactive. Moreover, the result in experiment [4] was Active. For the same compound, the inhibition entry in [5], in experiment [6], in experiment [7], in experiment [8], in experiment [9] and in experiment [10] was “inactive” throughout. The inhibition result in [11], in experiment [12], in experiment [13], in experiment [14], in experiment [15] and in experiment [16] was “inactive” throughout. The inhibition result in experiment [17], in experiment [18], in experiment [19], in experiment [20], in [21] and in [22] was “inactive” each time. Moreover, the inhibition result in [23] was “inactive”.
